Assays:
[1] = In vivo activity against microsporosis guinea pig, measured as the ratio of animals cured/animals infected (C/I) at dose 2.5 mg/kg; 0/2; format: functional
[2] = In vivo activity against vaginal candidoses in rats, measured as the ratio of animals cured/animals infected (C/I) at dose 2.5 mg/kg; 0/2; format: functional
Microsporum canis = assay: In vitro antifungal activity against Microsporum canis; format: functional
Method in brief: (§1)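 Fungal growth-inhibition screen (Godefroi method) against dermatophytes, yeasts, moulds and other fungi. The value is the lowest concentration (µg/mL) giving total inhibition of growth, tested up to 100 µg/mL.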

[3] = In vivo activity against microsporosis guinea pig, measured as the ratio of animals cured/animals infected (C/I) at dose 10 mg/kg; 1/2; format: functional
Trichophyton benhamiae = assay: In vitro antifungal activity against Trichophyton mentagrophytes; format: functional, Arthroderma benhamiae; method in brief: as §1
Candida tropicalis = assay: In vitro antifungal activity against Candida tropicalis; format: functional; method in brief: as §1
[4] = In vivo activity against vaginal candidoses in rats, measured as the ratio of animals cured/animals infected (C/I) at dose 2.5 mg/kg; C/I = 0/2; format: functional
[5] = In vivo activity against microsporosis guinea pig, measured as the ratio of animals cured/animals infected (C/I) at dose 2.5 mg/kg; C/I = 0/2; format: functional
Sporothrix schenckii = assay: In vitro antifungal activity against Sporothrix schenck ii; format: functional; method in brief: as §1
Cryptococcus neoformans = assay: In vitro antifungal activity against Cryptococcus neoformans; format: functional; method in brief: as §1
Phialophora verrucosa = assay: In vitro antifungal activity against Phialophora verrucosa; format: functional; method in brief: as §1
Aspergillus fumigatus = assay: In vitro antifungal activity against Aspergillus fumigatus; format: functional; method in brief: as §1
[6] = In vitro antifungal activity against Mucor sp; format: functional; method in brief: as §1
Candida albicans = assay: In vitro antifungal activity against Candida albicans; format: functional; method in brief: as §1
[7] = In vivo activity against microsporosis guinea pig, measured as the ratio of animals cured/animals infected (C/I) at dose 10 mg/kg; C/I = 2/4; format: functional
Saprolegnia = assay: In vitro antifungal activity against Saprolegnia sp; format: functional; method in brief: as §1
Trichophyton rubrum = assay: In vitro antifungal activity against Trichophyton rubrum; format: functional; method in brief: as §1
[8] = In vivo activity against microsporosis guinea pig, measured as the ratio of animals cured/animals infected (C/I) at dose 2.5 mg/kg; C/I = 1/6; format: functional
[9] = In vivo activity against microsporosis guinea pig, measured as the ratio of animals cured/animals infected (C/I) at dose 1.25 mg/kg; C/I = 0/6; format: functional
[10] = In vivo activity against microsporosis guinea pig, measured as the ratio of animals cured/animals infected (C/I) at dose 10 mg/kg; C/I = 5/6; format: functional
[11] = In vivo activity against vaginal candidoses in rats, measured as the ratio of animals cured/animals infected (C/I) at dose 2.5 mg/kg; C/I = 1/6; format: functional
[12] = In vivo activity against microsporosis guinea pig, measured as the ratio of animals cured/animals infected (C/I) at dose 2.5 mg/kg; C/I = 2/6; format: functional
[13] = In vivo activity against vaginal candidoses in rats, measured as the ratio of animals cured/animals infected (C/I) at dose 0.63 mg/kg; C/I = 0/4; format: functional
Rattus norvegicus [14] = assay: In vivo activity against vaginal candidoses in rats, measured as the ratio of animals cured/animals infected (C/I) at dose 1.25 mg/kg; C/I = 3/12; format: functional
[15] = In vivo activity against vaginal candidoses in rats, measured as the ratio of animals cured/animals infected (C/I) at dose 2.5 mg/kg; C/I = 4/11; format: functional
[16] = In vivo activity against vaginal candidoses in rats, measured as the ratio of animals cured/animals infected (C/I) at dose 10 mg/kg; C/I = 5/6; format: functional
[17] = In vivo activity against microsporosis guinea pig, measured as the ratio of animals cured/animals infected (C/I) at dose 10 mg/kg; C/I = 4/4; format: functional
[18] = In vivo activity against vaginal candidoses in rats, measured as the ratio of animals cured/animals infected (C/I) at dose 0.63 mg/kg; C/I = 4/11; format: functional
[19] = In vivo activity against vaginal candidoses in rats, measured as the ratio of animals cured/animals infected (C/I) at dose 1.25 mg/kg; C/I = 6/6; format: functional
[20] = In vivo activity against microsporosis guinea pig, measured as the ratio of animals cured/animals infected (C/I) at dose 10 mg/kg; C/I = 2/6; format: functional
[21] = In vivo activity against microsporosis guinea pig, measured as the ratio of animals cured/animals infected (C/I) at dose 2.5 mg/kg; C/I = 0/8; format: functional
[22] = In vivo activity against vaginal candidoses in rats, measured as the ratio of animals cured/animals infected (C/I) at dose 2.5 mg/kg; C/I = 6/6; format: functional
[23] = In vivo activity against microsporosis guinea pig, measured as the ratio of animals cured/animals infected (C/I) at dose 1.25 mg/kg; C/I = 0/8; format: functional
[24] = In vivo activity against microsporosis guinea pig, measured as the ratio of animals cured/animals infected (C/I) at dose 1.25 mg/kg; C/I = 12/15; format: functional
Rattus norvegicus [25] = assay: In vivo activity against vaginal candidoses in rats, measured as the ratio of animals cured/animals infected (C/I) at dose 1.25 mg/kg; C/I = 13/33; format: functional
[26] = In vivo activity against vaginal candidoses in rats, measured as the ratio of animals cured/animals infected (C/I) at dose 2.5 mg/kg; C/I = 29/34; format: functional
[27] = In vivo activity against microsporosis guinea pig, measured as the ratio of animals cured/animals infected (C/I) at dose 2.5 mg/kg; C/I = 11/12; format: functional
[28] = In vivo activity against vaginal candidoses in rats, measured as the ratio of animals cured/animals infected (C/I) at dose 0.63 mg/kg; C/I = 7/40; format: functional
[29] = In vivo activity against vaginal candidoses in rats, measured as the ratio of animals cured/animals infected (C/I) at dose 10 mg/kg; C/I = 12/12; format: functional
[30] = In vivo activity against microsporosis guinea pig, measured as the ratio of animals cured/animals infected (C/I) at dose 10 mg/kg; C/I = 6/6; format: functional
[31] = In vivo activity against microsporosis guinea pig, measured as the ratio of animals cured/animals infected (C/I) at dose 2.5 mg/kg; C/I = 3/10; format: functional
[32] = In vivo activity against vaginal candidoses in rats, measured as the ratio of animals cured/animals infected (C/I) at dose 0.63 mg/kg; C/I = 4/12; format: functional
[33] = In vivo activity against vaginal candidoses in rats, measured as the ratio of animals cured/animals infected (C/I) at dose 10 mg/kg; C/I = 10/12; format: functional
[34] = In vivo activity against vaginal candidoses in rats, measured as the ratio of animals cured/animals infected (C/I) at dose 2.5 mg/kg; C/I = 13/15; format: functional
[35] = In vivo activity against microsporosis guinea pig, measured as the ratio of animals cured/animals infected (C/I) at dose 10 mg/kg; C/I = 4/8; format: functional
Rattus norvegicus [36] = assay: In vivo activity against vaginal candidoses in rats, measured as the ratio of animals cured/animals infected (C/I) at dose 1.25 mg/kg; C/I = 16/18; format: functional
[37] = In vivo activity against vaginal candidoses in rats, measured as the ratio of animals cured/animals infected (C/I) at dose 10 mg/kg; C/I = 4/4; format: functional
[38] = In vivo activity against microsporosis guinea pig, measured as the ratio of animals cured/animals infected (C/I) at dose 20 mg/kg; 30/30; format: functional
[39] = In vivo activity against vaginal candidoses in rats, measured as the ratio of animals cured/animals infected (C/I) at dose 1.25 mg/kg; 0/12; format: functional
[40] = In vivo activity against microsporosis guinea pig, measured as the ratio of animals cured/animals infected (C/I) at dose 10 mg/kg; 4/34; format: functional
[41] = In vivo activity against vaginal candidoses in rats, measured as the ratio of animals cured/animals infected (C/I) at dose 10 mg/kg; 173/181; format: functional
[42] = In vivo activity against microsporosis guinea pig, measured as the ratio of animals cured/animals infected (C/I) at dose 2.5 mg/kg;0/14; format: functional
[43] = In vivo activity against vaginal candidoses in rats, measured as the ratio of animals cured/animals infected (C/I) at dose 2.5 mg/kg; 2/8; format: functional

Structure (SMILES)	Inhibition (Trichophyton benhamiae)	Inhibition (Candida tropicalis)	Inhibition (Sporothrix schenckii)	Inhibition (Cryptococcus neoformans)	Inhibition (Phialophora verrucosa)	Inhibition (Aspergillus fumigatus)	Inhibition [6]	Inhibition (Candida albicans)	Inhibition (Microsporum canis)	Inhibition (Saprolegnia)	Inhibition (Trichophyton rubrum)	also measured
C=CCn1ncn(-c2ccc(N3CCN(c4ccc(OC[C@@H]5COC(Cn6ccnc6)(c6ccc(Cl)cc6Cl)O5)cc4)CC3)cc2)c1=O (stereo partly drawn)	–	–	–	–	–	–	–	–	–	–	–	C/I ratio [1]: 0; C/I ratio [2]: 0; Lowest level of total inhibition (Microsporum canis): > 100 µg/mL; C/I ratio [3]: 1
CC(C)n1ncn(-c2ccc(N3CCN(c4ccc(OC[C@@H]5COC(Cn6ccnc6)(c6ccc(Cl)cc6Cl)O5)cc4)CC3)cc2)c1=O (stereo partly drawn)	100 µg/mL	100 µg/mL	>100 µg/mL	>100 µg/mL	>100 µg/mL	>100 µg/mL	>100 µg/mL	100 µg/mL	>100 µg/mL	>100 µg/mL	100 µg/mL	C/I ratio [4]: 0; C/I ratio [5]: 0; C/I ratio [7]: 0.5
Cc1nn(C(C)C)c(=O)n1-c1ccc(N2CCN(c3ccc(OC[C@@H]4COC(Cn5ccnc5)(c5ccc(Cl)cc5Cl)O4)cc3)CC2)cc1 (stereo partly drawn)	100 µg/mL	1 µg/mL	>100 µg/mL	>100 µg/mL	>100 µg/mL	>100 µg/mL	>100 µg/mL	100 µg/mL	>100 µg/mL	>100 µg/mL	>100 µg/mL	C/I ratio [8]: 1; C/I ratio [9]: 0; C/I ratio [10]: 0.833; C/I ratio [11]: 1
Cn1ncn(-c2ccc(N3CCN(c4ccc(OC[C@@H]5COC(Cn6ccnc6)(c6ccc(Cl)cc6Cl)O5)cc4)CC3)cc2)c1=O (stereo partly drawn)	1 µg/mL	1 µg/mL	>100 µg/mL	1 µg/mL	>100 µg/mL	100 µg/mL	>100 µg/mL	>100 µg/mL	>100 µg/mL	100 µg/mL	1 µg/mL	C/I ratio [12]: 0.333; C/I ratio [13]: 0; C/I ratio (Rattus norvegicus [14]): 0.25; C/I ratio [15]: 0.364; C/I ratio [9]: 0; C/I ratio [16]: 0.833; C/I ratio [17]: 1
Cc1nn(CC(C)C)c(=O)n1-c1ccc(N2CCN(c3ccc(OC[C@@H]4COC(Cn5cncn5)(c5ccc(Cl)cc5Cl)O4)cc3)CC2)cc1 (stereo partly drawn)	10 µg/mL	1 µg/mL	>100 µg/mL	100 µg/mL	>100 µg/mL	>100 µg/mL	> 100 µg/mL	100 µg/mL	>100 µg/mL	>100 µg/mL	>100 µg/mL	C/I ratio [18]: 0.364; C/I ratio [19]: 1; C/I ratio [20]: 0.333; C/I ratio [21]: 0; C/I ratio [22]: 1; C/I ratio [23]: 0
CCC(C)n1ncn(-c2ccc(N3CCN(c4ccc(OC[C@@H]5COC(Cn6cncn6)(c6ccc(Cl)cc6Cl)O5)cc4)CC3)cc2)c1=O (stereo partly drawn)	10 µg/mL	100 µg/mL	>100 µg/mL	100 µg/mL	>100 µg/mL	>100 µg/mL	>100 µg/mL	>100 µg/mL	>100 µg/mL	>100 µg/mL	10 µg/mL	C/I ratio [24]: 0.8; C/I ratio (Rattus norvegicus [25]): 0.394; C/I ratio [26]: 0.853; C/I ratio [27]: 11; C/I ratio [28]: 0.175; C/I ratio [29]: 1; C/I ratio [30]: 1
CCn1ncn(-c2ccc(N3CCN(c4ccc(OC[C@@H]5COC(Cn6cncn6)(c6ccc(Cl)cc6Cl)O5)cc4)CC3)cc2)c1=O (stereo partly drawn)	1 µg/mL	1 µg/mL	>100 µg/mL	10 µg/mL	>100 µg/mL	>100 µg/mL	>100 µg/mL	100 µg/mL	>100 µg/mL	>100 µg/mL	1 µg/mL	C/I ratio [31]: 0.3; C/I ratio [32]: 4; C/I ratio [33]: 0.833; C/I ratio [34]: 0.867; C/I ratio [35]: 0.5; C/I ratio (Rattus norvegicus [36]): 16; C/I ratio [23]: 0
CCCn1ncn(-c2ccc(N3CCN(c4ccc(OC[C@@H]5COC(Cn6ccnc6)(c6ccc(Cl)cc6Cl)O5)cc4)CC3)cc2)c1=O (stereo partly drawn)	100 µg/mL	>100 µg/mL	>100 µg/mL	>100 µg/mL	>100 µg/mL	>100 µg/mL	>100 µg/mL	>100 µg/mL	>100 µg/mL	>100 µg/mL	100 µg/mL	C/I ratio [37]: 1; C/I ratio [4]: 0
CC(=O)N1CCN(c2ccc(OCC3COC(Cn4ccnc4)(c4ccc(Cl)cc4Cl)O3)cc2)CC1 (stereo not drawn) [KETOCONAZOLE]	–	–	–	–	–	–	–	–	–	–	–	C/I ratio [38]: 1; C/I ratio [39]: 0; C/I ratio [40]: 0.118; C/I ratio [41]: 0.956; C/I ratio [42]: 0; C/I ratio [43]: 0.25
